From ChEMBL document CHEMBL1121911, “Analgesic narcotic antagonists. 8. 7 alpha-Alkyl-4,5 alpha-epoxymorphinan-6-ones” (1981)
Active and inactive are the calls of the source. No cut-off for these calls is given here.

Tests used:
Rattus norvegicus [1] = test: Narcotic antagonist activity in heat stimulus rat tail flick assay after subcutaneous administration; assay type: functional; conditions: sc
In short: (§1)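 Subcutaneous dosing. Salts were given in distilled H2O, and free bases were dissolved with 1 N HCl and then diluted. Each ED50 (agonist) or AD50 (antagonist) came from at least three doses, with at least five animals per dose.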

Mus musculus [2] = test: Narcotic agonistic activity in acetic acid mouse writhing assay after subcutaneous administration of the drug; assay type: functional; conditions: sc; in short: as §1
Rattus norvegicus [3] = test: Compound was tested for antinociceptive activity in heat stimulus rat tail flick assay after subcutaneous administration of the drug at a dose of 21 umol/Kg; Inactive; assay type: functional, organism-based
Mus musculus [4] = test: Compound was tested for narcotic agonistic activity in acetic acid mouse writhing assay after subcutaneous administration of the drug at a dose of 26 uM/kg; Inactive; assay type: functional, organism-based
Rattus norvegicus [5] = test: Compound was tested for antinociceptive activity in heat stimulus rat tail flick assay after subcutaneous administration of the drug; assay type: functional; conditions: sc; in short: as §1
Mus musculus [6] = test: Compound was tested for narcotic agonistic activity in acetic acid mouse writhing assay after subcutaneous administration of the drug at a dose of 18 uM/kg; Inactive; assay type: functional, organism-based
Mus musculus [7] = test: Compound was tested for narcotic agonistic activity in acetic acid mouse writhing assay after subcutaneous administration of the drug at a dose of 28 uM/kg; Inactive; assay type: functional, organism-based
Rattus norvegicus [8] = test: Compound was tested for antinociceptive activity in heat stimulus rat tail flick assay after subcutaneous administration of the drug at a dose of 29 umol/Kg; Inactive; assay type: functional, organism-based
Rattus norvegicus [9] = test: Compound was tested for antinociceptive activity in heat stimulus rat tail flick assay after subcutaneous administration of the drug at a dose of 25 umol/Kg; Inactive; assay type: functional, organism-based
Mus musculus [10] = test: Compound was tested for narcotic agonistic activity in acetic acid mouse writhing assay after subcutaneous administration of the drug at a dose of 25 uM/kg; Inactive; assay type: functional, organism-based
Rattus norvegicus [11] = test: Compound was tested for antinociceptive activity in heat stimulus rat tail flick assay after subcutaneous administration of the drug at a dose of 30 umol/Kg; Inactive; assay type: functional, organism-based
Mus musculus [12] = test: Compound was tested for narcotic agonistic activity in acetic acid mouse writhing assay after subcutaneous administration of the drug at a dose of 23 uM/kg; Inactive; assay type: functional, organism-based
Rattus norvegicus [13] = test: Compound was tested for antinociceptive activity in heat stimulus rat tail flick assay after subcutaneous administration of the drug at a dose of 23 umol/Kg; Inactive; assay type: functional, organism-based
Rattus norvegicus [14] = test: Compound was tested for antinociceptive activity in heat stimulus rat tail flick assay after subcutaneous administration of the drug at a dose of 28 umol/Kg; Inactive; assay type: functional, organism-based
Rattus norvegicus [15] = test: Compound was tested for antinociceptive activity in heat stimulus rat tail flick assay after subcutaneous administration of the drug at a dose of 18 umol/Kg; Inactive; assay type: functional, organism-based

COc1ccc2c3c1O[C@H]1C(=O)CCC4C(C2)N(CC2CC2)CCC341 (stereo not given in full)
ED50 (Rattus norvegicus [1]): 7.9 µmol/kg | ED50 (Mus musculus [2]): 39.6 µmol/kg

CC[C@H]1CC2C3Cc4ccc(OC)c5c4C2(CCN3C)[C@@H](O5)C1=O (stereo not given in full)
ED50 (Rattus norvegicus [3]): inactive | ED50 (Mus musculus [2]): 4.6 µmol/kg

C[C@@H]1C(=O)[C@@H]2Oc3c(O)ccc4c3C23CCN(CC2CC2)C(C4)C3[C@H]1C (stereo not given in full)
ED50 (Mus musculus [4]): inactive | ED50 (Rattus norvegicus [1]): 1.5 µmol/kg

COc1ccc2c3c1O[C@H]1C(=O)CC[C@H]4[C@@H](C2)N(C)CC[C@]314 [HYDROCODONE]
ED50 (Rattus norvegicus [5]): 5.2 µmol/kg | ED50 (Mus musculus [2]): 2.4 µmol/kg

CCCCC[C@H]1CC2C3Cc4ccc(OC)c5c4C2(CCN3C)[C@@H](O5)C1=O (stereo not given in full)
ED50 (Mus musculus [2]): 20.7 µmol/kg

COc1ccc2c(c1O)C13CCN(CC4CC4)C(C2)C1[C@@H](C)[C@H](C)C(=O)C3 (stereo not given in full)
ED50 (Rattus norvegicus [1]): > 25 µmol/kg | ED50 (Mus musculus [2]): > 25 µmol/kg

C[C@H]1[C@H]2Cc3ccc(O)cc3[C@]1(C)CCN2CC1CC1 [CYCLAZOCINE]
ED50 (Rattus norvegicus [1]): 0.8 µmol/kg | ED50 (Mus musculus [2]): 0.4 µmol/kg

COc1ccc2c3c1O[C@H]1[C@@H](O)[C@@H](CC(C)(C)O)CC4C(C2)N(C)CCC341 (stereo not given in full)
ED50 (Mus musculus [6]): inactive | ED50 (Rattus norvegicus [5]): > 18 µmol/kg

COc1ccc2c3c1O[C@H]1C(=O)CC[C@@]4(O)[C@@H](C2)N(CC2CC2)CC[C@]314
ED50 (Mus musculus [7]): inactive | ED50 (Rattus norvegicus [1]): 0.7 µmol/kg

O=C1CC[C@@]2(O)[C@H]3Cc4ccc(O)c5c4[C@@]2(CCN3CC2CC2)[C@H]1O5 [NALTREXONE]
ED50 (Rattus norvegicus [1]): 0.2 µmol/kg | ED50 (Mus musculus [2]): > 28 µmol/kg

COc1ccc2c3c1O[C@H]1c4[nH]c(C)cc4CC4C(C2)N(C)CCC341 (stereo not given in full)
ED50 (Rattus norvegicus [8]): inactive | ED50 (Mus musculus [2]): > 29 µmol/kg

COc1ccc2c3c1O[C@H]1C(=O)CC[C@@]4(O)[C@@H](C2)N(C)CC[C@]314 [OXYCODONE]
ED50 (Rattus norvegicus [5]): 2.9 µmol/kg | ED50 (Mus musculus [2]): 1.5 µmol/kg

C[C@H]1CC2C3Cc4ccc(O)c5c4C2(CCN3CC2CC2)C(O5)C1=O (stereo not given in full)
ED50 (Rattus norvegicus [1]): 4.4 µmol/kg | ED50 (Mus musculus [2]): 1.1 µmol/kg

O=C1CCC2(O)C3Cc4ccc(O)c5c4C2(CCN3CC2CCC2)[C@H]1O5 (stereo not given in full)
ED50 (Rattus norvegicus [1]): 1.1 µmol/kg | ED50 (Mus musculus [2]): 9.7 µmol/kg

COc1ccc2c3c1O[C@H]1C(=O)[C@@H](Cc4ccccc4)CC4C(C2)N(C)CCC341 (stereo not given in full)
ED50 (Rattus norvegicus [9]): inactive | ED50 (Mus musculus [2]): > 25 µmol/kg

COc1ccc2c3c1OC1C(=O)[C@@H](C)CC4C(C2)N(CC2CC2)CCC314 (stereo not given in full)
ED50 (Mus musculus [10]): inactive | ED50 (Rattus norvegicus [1]): 4.1 µmol/kg

Oc1ccc2c(c1)[C@@]13CCCC[C@@]1(O)[C@@H](C2)N(CC1CCC1)CC3 [BUTORPHANOL]
ED50 (Rattus norvegicus [1]): 2 µmol/kg | ED50 (Mus musculus [2]): 0.3 µmol/kg

COc1ccc2c3c1O[C@H]1c4oc(C)cc4CC4C(C2)N(C)CCC341 (stereo not given in full)
ED50 (Rattus norvegicus [11]): inactive | ED50 (Mus musculus [2]): 12.3 µmol/kg

C[C@@H]1C(=O)[C@@H]2Oc3c(O)ccc4c3C23CCN(CC2CCC2)C(C4)C3[C@H]1C (stereo not given in full)
ED50 (Rattus norvegicus [1]): 6.5 µmol/kg | ED50 (Mus musculus [2]): 15 µmol/kg

COc1ccc2c3c1O[C@H]1C(=O)[C@@H](C)CC4C(C2)N(C)CCC341 (stereo not given in full)
ED50 (Rattus norvegicus [5]): 4.2 µmol/kg | ED50 (Mus musculus [2]): 2.7 µmol/kg

CN1CC[C@]23c4c5ccc(O)c4O[C@H]2[C@@H](O)C=C[C@H]3[C@H]1C5 [MORPHINE]
ED50 (Rattus norvegicus [5]): 19 µmol/kg

COc1ccc2c3c1O[C@H]1C(=O)[C@@H](CC(C)(C)C)CC4C(C2)N(C)CCC341 (stereo not given in full)
ED50 (Mus musculus [12]): inactive | ED50 (Rattus norvegicus [13]): inactive

COc1ccc2c3c1O[C@H]1C(=O)CCC4C(C2)N(CC2CCC2)CCC341 (stereo not given in full)
ED50 (Mus musculus [2]): 20.3 µmol/kg

C[C@H]1CC2(O)C3Cc4ccc(O)c5c4C2(CCN3CC2CCC2)[C@@H](O5)C1=O (stereo not given in full)
ED50 (Rattus norvegicus [1]): 14.6 µmol/kg | ED50 (Mus musculus [2]): 3.5 µmol/kg

COc1ccc2c3c1O[C@H]1C(=O)[C@@H](C)[C@H](C)C4C(C2)N(CC2CC2)CCC341 (stereo not given in full)
ED50 (Rattus norvegicus [1]): 2.4 µmol/kg | ED50 (Mus musculus [2]): > 25 µmol/kg

C[C@H]1CC2C3Cc4ccc(O)c5c4C2(CCN3CC2CCC2)[C@@H](O5)C1=O (stereo not given in full)
ED50 (Rattus norvegicus [1]): 33.1 µmol/kg | ED50 (Mus musculus [2]): 0.8 µmol/kg

COc1ccc2c3c1O[C@H]1C(=O)CCC4(O)C(C2)N(CC2CCC2)CCC314 (stereo not given in full)
ED50 (Rattus norvegicus [1]): > 18 µmol/kg | ED50 (Mus musculus [2]): 16.2 µmol/kg

COc1ccc2c3c1O[C@H]1C(=O)/C(=C/N(C)C)CC4C(C2)N(C)CCC341 (stereo not given in full)
ED50 (Rattus norvegicus [14]): inactive | ED50 (Mus musculus [2]): 11 µmol/kg

C=CCN1CC[C@]23c4c5ccc(O)c4O[C@H]2[C@@H](O)C=C[C@H]3[C@H]1C5 [NALORPHINE]
ED50 (Rattus norvegicus [1]): 2.5 µmol/kg | ED50 (Mus musculus [2]): 3.5 µmol/kg

CC(C)=CCN1CC[C@]2(C)c3cc(O)ccc3C[C@H]1[C@H]2C [(+)-PENTAZOCINE]
ED50 (Rattus norvegicus [1]): 36.4 µmol/kg | ED50 (Mus musculus [2]): 13 µmol/kg

COc1ccc2c3c1O[C@H]1C(=O)[C@@H](C)[C@H](C)C4C(C2)N(CC2CCC2)CCC341 (stereo not given in full)
ED50 (Rattus norvegicus [1]): > 26 µmol/kg | ED50 (Mus musculus [2]): > 26 µmol/kg

COc1ccc2c(c1O)C13CCN(CC4CCC4)C(C2)C1[C@@H](C)[C@H](C)C(=O)C3 (stereo not given in full)
ED50 (Rattus norvegicus [1]): > 22 µmol/kg | ED50 (Mus musculus [2]): 14 µmol/kg

COc1ccc2c(c1O)C13CCN(CC4CC4)C(C2)C1C[C@H](C)C(=O)C3 (stereo not given in full)
ED50 (Rattus norvegicus [1]): > 28 µmol/kg | ED50 (Mus musculus [2]): 9.7 µmol/kg

O=C1CCC2C3Cc4ccc(O)c5c4C2(CCN3CC2CC2)[C@H]1O5 (stereo not given in full)
ED50 (Rattus norvegicus [1]): 0.6 µmol/kg | ED50 (Mus musculus [2]): 4.1 µmol/kg

COc1ccc2c3c1O[C@H]1C(=O)[C@@H](C)CC4(O)C(C2)N(CC2CCC2)CCC314 (stereo not given in full)
ED50 (Rattus norvegicus [15]): inactive | ED50 (Mus musculus [2]): 1.2 µmol/kg

C[C@H]1CC2(O)C3Cc4ccc(O)c5c4C2(CCN3CC2CC2)[C@@H](O5)C1=O (stereo not given in full)
ED50 (Mus musculus [4]): inactive | ED50 (Rattus norvegicus [1]): 0.09 µmol/kg

COc1ccc2c3c1O[C@H]1C(=O)[C@@H](C)CC4C(C2)N(CC2CCC2)CCC341 (stereo not given in full)
ED50 (Rattus norvegicus [1]): > 25 µmol/kg | ED50 (Mus musculus [2]): > 25 µmol/kg

O=C1CCC2C3Cc4ccc(O)c5c4C2(CCN3CC2CCC2)[C@H]1O5 (stereo not given in full)
ED50 (Rattus norvegicus [1]): 5 µmol/kg | ED50 (Mus musculus [2]): 0.2 µmol/kg

COc1ccc2c3c1O[C@H]1[C@@H](O)C=C[C@H]4[C@@H](C2)N(C)CC[C@@]341 [CODEINE]
ED50 (Rattus norvegicus [5]): 75 µmol/kg | ED50 (Mus musculus [2]): 10.3 µmol/kg

COc1ccc2c(c1OC)C13CCN(CC4CC4)C(C2)C1C[C@H](C)C(=O)C3 (stereo not given in full)
ED50 (Rattus norvegicus [1]): ~25 µmol/kg | ED50 (Mus musculus [2]): 9.1 µmol/kg

COc1ccc2c3c1O[C@H]1[C@@H](O)[C@@H](CC(C)=O)CC4C(C2)N(C)CCC341 (stereo not given in full)
ED50 (Rattus norvegicus [14]): inactive | ED50 (Mus musculus [2]): > 28 µmol/kg

COc1ccc2c3c1O[C@H]1C(=O)[C@@H](C)CC4(O)C(C2)N(CC2CC2)CCC314 (stereo not given in full)
ED50 (Rattus norvegicus [1]): 25.4 µmol/kg | ED50 (Mus musculus [2]): 18.7 µmol/kg

CN1CC[C@]23c4c5ccc(O)c4O[C@H]2C(=O)CC[C@H]3[C@H]1C5 [HYDROMORPHONE]
ED50 (Rattus norvegicus [5]): 1.3 µmol/kg | ED50 (Mus musculus [2]): 0.3 µmol/kg

COc1ccc2c3c1O[C@H]1C(=O)[C@@H](CO)CC4C(C2)N(C)CCC341 (stereo not given in full)
ED50 (Rattus norvegicus [11]): inactive | ED50 (Mus musculus [2]): 9.1 µmol/kg
